Measurements: ChEMBL document CHEMBL4118021, “Studies of TAK1-centered polypharmacology with novel covalent TAK1 inhibitors” (Bioorg Med Chem, 2017)
Active and inactive are the calls of the source. No cut-off for these calls is given here.

Assays:
[1] = biological target: Cyclin-dependent kinase 6 (Homo sapiens) (UniProt Q00534); test: Inhibition of CDK6 in human SKCO1 cells at 1 uM after 4 hrs using biotin labeled DLKPQNILVTSSGQIK probe by mass-spectrometric analysis relative to control; type: cell-based
[2] = biological target: Tyrosine-protein kinase Fyn (Homo sapiens) (UniProt P06241); test: Inhibition of FYN in human SKCO1 cells at 1 uM after 4 hrs using biotin labeled QGAKFPIKWTAPEAALYGR probe by mass-spectrometric analysis relative to control; type: cell-based
[3] = biological target: Proto-oncogene tyrosine-protein kinase Src (Homo sapiens) (UniProt P12931); test: Inhibition of SRC in human SKCO1 cells at 1 uM after 4 hrs using biotin labeled QGAKFPIKWTAPEAALYGR probe by mass-spectrometric analysis relative to control; type: cell-based
[4] = biological target: Dual specificity mitogen-activated protein kinase kinase 1 (Homo sapiens) (UniProt Q02750); test: Inhibition of MAP2K1 in human SKCO1 cells at 1 uM after 4 hrs using biotin labeled DVKPSNILVNSR probe by mass-spectrometric analysis relative to control; type: cell-based
Procedure, shortened: (§1)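 Live SK-CO-1 cells treated 4 h at 1 μM (DMSO control); cells lysed and lysates labeled with lysine-reactive ATP/ADP-biotin probe (KiNativ); probe-labeled kinase peptides quantified by mass spectrometry; inhibition expressed as percent reduction in probe-dependent recovery versus DMSO-treated cells.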

[5] = biological target: Serine/threonine-protein kinase Nek6 (Homo sapiens) (UniProt Q9HC98); test: Inhibition of NEK6 in human SKCO1 cells at 1 uM after 4 hrs using biotin labeled DIKPANVFITATGVVK probe by mass-spectrometric analysis relative to control; type: cell-based
[6] = biological target: Serine/threonine-protein kinase Nek7 (Homo sapiens) (UniProt Q8TDX7); test: Inhibition of NEK7 in human SKCO1 cells at 1 uM after 4 hrs using biotin labeled DIKPANVFITATGVVK probe by mass-spectrometric analysis relative to control; type: cell-based
[7] = biological target: Mitogen-activated protein kinase 14 (Homo sapiens) (UniProt Q16539); test: Inhibition of p38a in human SKCO1 cells at 1 uM after 4 hrs using biotin labeled QELNKTIWEVPER probe by mass-spectrometric analysis relative to control; type: cell-based
Procedure, shortened: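 Live SK-CO-1 cells were treated at 1 μM for 4 h alongside DMSO controls, then lysed. Lysates were labelled with a lysine-reactive ATP or ADP-biotin probe, and probe-dependent peptide recovery was quantified by mass spectrometry. Inhibition (%) is relative to DMSO-treated cells.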

[8] = biological target: Phosphatidylinositol 5-phosphate 4-kinase type-2 alpha (Homo sapiens) (UniProt P48426); test: Inhibition of PIP4K2A in human SKCO1 cells at 1 uM after 4 hrs using biotin labeled AKELPTLKDNDFINEGQK probe by mass-spectrometric analysis relative to control; type: cell-based
[9] = biological target: Wee1-like protein kinase (Homo sapiens) (UniProt P30291); test: Inhibition of Wee1 in human SKCO1 cells at 1 uM after 4 hrs using biotin labeled YIHSMSLVHMDIKPSNIFISR probe by mass-spectrometric analysis relative to control; type: cell-based; procedure, shortened: as §1
[10] = tested on: SW-620; test: Antiproliferative activity against human SW620 cells harboring KRAS G12V mutant after 72 hrs by CellTiter-Glo assay; type: functional, cell-based; details: SW-620, 72 h
[11] = tested on: SK-CO-1; test: Antiproliferative activity against human SKCO1 cells harboring KRAS G12V mutant after 72 hrs by CellTiter-Glo assay; type: functional, cell-based; details: SK-CO-1, 72 h
[12] = tested on: PANC-1; test: Antiproliferative activity against human PANC1 cells harboring KRAS G12D mutant after 72 hrs by CellTiter-Glo assay; type: functional, cell-based; details: PANC-1, 72 h
[13] = biological target: T1, Mitogen-activated protein kinase kinase kinase 7 (Homo sapiens) (UniProt O43318); details: NCI-H358, 1 uM
T1 sequence (whole entry): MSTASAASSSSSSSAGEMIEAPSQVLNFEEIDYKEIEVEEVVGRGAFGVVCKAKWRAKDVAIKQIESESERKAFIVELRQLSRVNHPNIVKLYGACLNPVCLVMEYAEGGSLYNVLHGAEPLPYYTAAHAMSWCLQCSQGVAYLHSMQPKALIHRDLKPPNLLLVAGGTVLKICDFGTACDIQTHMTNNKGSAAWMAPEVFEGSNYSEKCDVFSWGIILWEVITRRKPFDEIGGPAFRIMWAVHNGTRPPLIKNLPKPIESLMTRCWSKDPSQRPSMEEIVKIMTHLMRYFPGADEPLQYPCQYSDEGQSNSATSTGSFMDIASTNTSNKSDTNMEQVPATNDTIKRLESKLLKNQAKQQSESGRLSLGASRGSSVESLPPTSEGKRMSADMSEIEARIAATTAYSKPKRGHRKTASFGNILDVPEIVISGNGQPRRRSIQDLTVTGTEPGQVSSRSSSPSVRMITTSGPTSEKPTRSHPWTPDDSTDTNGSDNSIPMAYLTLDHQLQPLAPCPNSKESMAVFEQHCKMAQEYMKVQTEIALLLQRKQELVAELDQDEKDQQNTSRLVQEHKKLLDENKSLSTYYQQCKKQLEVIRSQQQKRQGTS

[14] = biological target: T1, Mitogen-activated protein kinase kinase kinase 7 (Homo sapiens); details: 0.6 uM
[15] = biological target: Inhibitor of nuclear factor kappa-B kinase subunit alpha (Homo sapiens) (UniProt O15111); test: Inhibition of IKKa in human SKCO1 cells at 1 uM after 4 hrs using biotin labeled DLKPENIVLQDVGGK probe by mass-spectrometric analysis relative to control; type: cell-based
[16] = biological target: Mitogen-activated protein kinase 8 (Homo sapiens) (UniProt P45983); test: Inhibition of JNK1 in human SKCO1 cells at 1 uM after 4 hrs using biotin labeled DLKPSNIVVK probe by mass-spectrometric analysis relative to control; type: cell-based
[17] = biological target: Mitogen-activated protein kinase 9 (Homo sapiens) (UniProt P45984); test: Inhibition of JNK2 in human SKCO1 cells at 1 uM after 4 hrs using biotin labeled DLKPSNIVVK probe by mass-spectrometric analysis relative to control; type: cell-based
[18] = biological target: Mitogen-activated protein kinase 10 (Homo sapiens) (UniProt P53779); test: Inhibition of JNK3 in human SKCO1 cells at 1 uM after 4 hrs using biotin labeled DLKPSNIVVK probe by mass-spectrometric analysis relative to control; type: cell-based
[19] = biological target: Tyrosine-protein kinase Lck (Homo sapiens) (UniProt P06239); test: Inhibition of LCK in human SKCO1 cells at 1 uM after 4 hrs using biotin labeled EGAKFPIKWTAPEAINYGTFTIK probe by mass-spectrometric analysis relative to control; type: cell-based
[20] = biological target: Cyclin-dependent kinase 16 (Homo sapiens) (UniProt Q00536); test: Inhibition of PCTAIRE1 in human SKCO1 cells at 1 uM after 4 hrs using biotin labeled SKLTDNLVALKEIR probe by mass-spectrometric analysis relative to control; type: cell-based
Procedure, shortened: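 Live SK-CO-1 cells exposed to compound at 1 μM or DMSO for 4 h (KiNativ). Lysates then labeled with lysine-reactive ATP/ADP-biotin probe, and probe-labeled kinase peptides quantified by mass spectrometry. Percent inhibition of probe-dependent recovery calculated relative to DMSO-treated cells.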

Chain of Phosphatidylinositol 5-phosphate 4-kinase type-2 alpha (Homo sapiens) (P48426 whole entry): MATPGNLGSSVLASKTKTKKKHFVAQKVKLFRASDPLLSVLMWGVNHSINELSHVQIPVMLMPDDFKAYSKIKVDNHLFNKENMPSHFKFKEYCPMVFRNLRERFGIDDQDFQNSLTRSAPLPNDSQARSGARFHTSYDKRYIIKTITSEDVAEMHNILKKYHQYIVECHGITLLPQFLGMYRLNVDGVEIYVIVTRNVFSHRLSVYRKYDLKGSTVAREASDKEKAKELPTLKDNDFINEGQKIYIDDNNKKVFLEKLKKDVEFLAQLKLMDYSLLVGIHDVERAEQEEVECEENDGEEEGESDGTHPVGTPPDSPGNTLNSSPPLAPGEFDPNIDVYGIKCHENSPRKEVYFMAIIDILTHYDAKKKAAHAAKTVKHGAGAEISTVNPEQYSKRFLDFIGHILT
Chain of Serine/threonine-protein kinase Nek6 (Homo sapiens) (Q9HC98 whole entry): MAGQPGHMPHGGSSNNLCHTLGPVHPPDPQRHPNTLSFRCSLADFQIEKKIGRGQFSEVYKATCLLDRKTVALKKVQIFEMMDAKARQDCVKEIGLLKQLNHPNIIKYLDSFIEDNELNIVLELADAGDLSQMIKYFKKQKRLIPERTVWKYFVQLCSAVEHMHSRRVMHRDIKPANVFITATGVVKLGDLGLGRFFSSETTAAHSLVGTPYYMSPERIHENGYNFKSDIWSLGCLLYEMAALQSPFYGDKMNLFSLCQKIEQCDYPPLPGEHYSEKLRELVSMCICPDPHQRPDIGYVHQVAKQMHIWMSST
Chain of Mitogen-activated protein kinase 8 (Homo sapiens) (P45983 whole entry): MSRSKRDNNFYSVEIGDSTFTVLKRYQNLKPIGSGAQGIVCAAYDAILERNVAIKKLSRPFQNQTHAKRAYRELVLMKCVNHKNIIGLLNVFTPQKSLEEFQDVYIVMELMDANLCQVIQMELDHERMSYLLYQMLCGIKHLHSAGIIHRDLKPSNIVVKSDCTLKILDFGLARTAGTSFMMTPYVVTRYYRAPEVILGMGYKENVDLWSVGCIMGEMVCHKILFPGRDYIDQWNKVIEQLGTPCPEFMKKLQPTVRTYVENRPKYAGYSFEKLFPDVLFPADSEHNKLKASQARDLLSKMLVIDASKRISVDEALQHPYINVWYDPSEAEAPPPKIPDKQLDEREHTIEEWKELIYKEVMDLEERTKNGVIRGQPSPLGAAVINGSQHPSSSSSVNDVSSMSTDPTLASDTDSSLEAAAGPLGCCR
Chain of Wee1-like protein kinase (Homo sapiens) (P30291 whole entry, looked up): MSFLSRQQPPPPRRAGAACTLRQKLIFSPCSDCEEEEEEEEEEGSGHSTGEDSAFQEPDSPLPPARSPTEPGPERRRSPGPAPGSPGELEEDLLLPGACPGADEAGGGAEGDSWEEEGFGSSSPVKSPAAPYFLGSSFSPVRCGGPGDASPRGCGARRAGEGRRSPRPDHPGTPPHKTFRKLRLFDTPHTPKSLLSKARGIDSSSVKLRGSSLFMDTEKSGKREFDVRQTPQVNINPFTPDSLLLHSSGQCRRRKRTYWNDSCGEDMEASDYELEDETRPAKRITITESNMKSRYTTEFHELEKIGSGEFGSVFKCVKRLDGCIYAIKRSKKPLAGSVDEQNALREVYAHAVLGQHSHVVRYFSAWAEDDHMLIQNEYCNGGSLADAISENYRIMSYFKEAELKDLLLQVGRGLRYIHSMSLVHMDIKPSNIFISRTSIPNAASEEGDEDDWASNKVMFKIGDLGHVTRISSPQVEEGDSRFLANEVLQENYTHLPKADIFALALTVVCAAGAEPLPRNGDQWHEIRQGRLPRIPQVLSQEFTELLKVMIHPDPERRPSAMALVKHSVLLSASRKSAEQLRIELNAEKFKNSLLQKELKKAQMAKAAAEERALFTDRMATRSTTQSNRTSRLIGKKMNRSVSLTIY
Chain of Cyclin-dependent kinase 6 (Homo sapiens) (Q00534 whole entry): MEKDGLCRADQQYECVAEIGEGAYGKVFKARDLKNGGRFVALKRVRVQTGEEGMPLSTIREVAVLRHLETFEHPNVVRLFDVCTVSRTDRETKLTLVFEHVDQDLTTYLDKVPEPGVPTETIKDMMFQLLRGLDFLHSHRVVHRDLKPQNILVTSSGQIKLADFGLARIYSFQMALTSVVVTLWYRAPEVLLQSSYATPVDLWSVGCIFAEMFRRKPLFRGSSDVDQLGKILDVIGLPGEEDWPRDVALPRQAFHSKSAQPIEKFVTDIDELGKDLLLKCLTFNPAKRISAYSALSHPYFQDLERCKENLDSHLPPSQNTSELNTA
Chain of Dual specificity mitogen-activated protein kinase kinase 1 (Homo sapiens) (Q02750 whole entry): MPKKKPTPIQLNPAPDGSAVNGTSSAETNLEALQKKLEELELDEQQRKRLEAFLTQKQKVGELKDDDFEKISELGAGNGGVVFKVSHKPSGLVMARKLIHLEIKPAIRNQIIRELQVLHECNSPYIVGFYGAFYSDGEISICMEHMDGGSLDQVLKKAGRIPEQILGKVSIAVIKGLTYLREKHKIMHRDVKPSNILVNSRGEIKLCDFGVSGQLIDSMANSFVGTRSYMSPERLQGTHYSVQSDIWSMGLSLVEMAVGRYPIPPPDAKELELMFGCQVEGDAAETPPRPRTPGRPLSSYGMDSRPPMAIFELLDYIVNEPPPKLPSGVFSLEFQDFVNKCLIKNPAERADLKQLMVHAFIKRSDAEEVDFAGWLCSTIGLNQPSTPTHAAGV
Chain of Cyclin-dependent kinase 16 (Homo sapiens) (Q00536 whole entry): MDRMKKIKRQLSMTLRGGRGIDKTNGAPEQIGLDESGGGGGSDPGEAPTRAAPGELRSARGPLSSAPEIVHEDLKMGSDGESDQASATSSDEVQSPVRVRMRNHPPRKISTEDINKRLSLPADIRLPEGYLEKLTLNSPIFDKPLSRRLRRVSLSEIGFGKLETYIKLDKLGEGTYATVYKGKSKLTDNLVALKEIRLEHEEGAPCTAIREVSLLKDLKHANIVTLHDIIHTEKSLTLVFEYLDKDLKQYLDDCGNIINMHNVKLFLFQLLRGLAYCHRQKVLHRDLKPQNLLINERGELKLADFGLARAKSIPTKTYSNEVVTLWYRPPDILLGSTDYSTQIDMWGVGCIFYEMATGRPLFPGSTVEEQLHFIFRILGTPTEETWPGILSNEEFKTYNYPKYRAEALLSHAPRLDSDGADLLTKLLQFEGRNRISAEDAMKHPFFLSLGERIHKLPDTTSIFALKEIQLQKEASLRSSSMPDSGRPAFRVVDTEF
Chain of Mitogen-activated protein kinase 10 (Homo sapiens) (P53779 whole entry): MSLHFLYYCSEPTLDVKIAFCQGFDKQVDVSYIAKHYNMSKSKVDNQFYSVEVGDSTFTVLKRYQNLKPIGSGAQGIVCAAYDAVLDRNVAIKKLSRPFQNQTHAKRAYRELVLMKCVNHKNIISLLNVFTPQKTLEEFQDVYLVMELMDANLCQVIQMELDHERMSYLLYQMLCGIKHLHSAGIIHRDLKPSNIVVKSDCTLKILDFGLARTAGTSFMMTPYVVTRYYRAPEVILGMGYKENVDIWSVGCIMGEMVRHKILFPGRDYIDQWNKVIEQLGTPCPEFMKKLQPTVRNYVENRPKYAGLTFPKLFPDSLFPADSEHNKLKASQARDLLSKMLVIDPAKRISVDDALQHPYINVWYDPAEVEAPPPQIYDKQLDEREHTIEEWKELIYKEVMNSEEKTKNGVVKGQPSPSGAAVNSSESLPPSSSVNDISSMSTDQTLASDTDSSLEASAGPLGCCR
Chain of Mitogen-activated protein kinase 14 (Homo sapiens) (Q16539 whole entry): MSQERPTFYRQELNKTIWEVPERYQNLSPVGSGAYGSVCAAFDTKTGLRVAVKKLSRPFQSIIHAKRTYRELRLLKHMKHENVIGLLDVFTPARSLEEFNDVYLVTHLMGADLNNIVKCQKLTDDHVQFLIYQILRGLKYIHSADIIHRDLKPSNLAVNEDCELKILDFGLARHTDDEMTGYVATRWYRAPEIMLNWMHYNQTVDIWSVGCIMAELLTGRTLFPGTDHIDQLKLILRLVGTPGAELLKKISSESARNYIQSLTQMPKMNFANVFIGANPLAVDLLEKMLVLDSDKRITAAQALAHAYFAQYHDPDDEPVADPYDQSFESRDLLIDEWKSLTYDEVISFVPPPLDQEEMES
Chain of Proto-oncogene tyrosine-protein kinase Src (Homo sapiens) (P12931 2-536 limits assumed): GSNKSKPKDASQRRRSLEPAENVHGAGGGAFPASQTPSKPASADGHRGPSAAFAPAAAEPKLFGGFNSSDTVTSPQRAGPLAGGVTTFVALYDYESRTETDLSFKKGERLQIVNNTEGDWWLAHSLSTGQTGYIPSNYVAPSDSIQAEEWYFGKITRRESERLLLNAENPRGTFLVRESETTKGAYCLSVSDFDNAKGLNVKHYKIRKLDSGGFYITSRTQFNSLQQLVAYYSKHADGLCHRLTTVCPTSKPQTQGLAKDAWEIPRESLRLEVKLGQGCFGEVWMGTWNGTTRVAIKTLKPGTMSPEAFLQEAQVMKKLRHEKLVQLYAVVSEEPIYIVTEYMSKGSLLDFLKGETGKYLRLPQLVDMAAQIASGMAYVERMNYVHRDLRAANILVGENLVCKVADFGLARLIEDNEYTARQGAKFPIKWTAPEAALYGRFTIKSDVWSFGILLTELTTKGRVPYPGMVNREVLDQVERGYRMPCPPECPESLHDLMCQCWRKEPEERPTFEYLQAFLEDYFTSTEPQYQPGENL
Chain of Mitogen-activated protein kinase 9 (Homo sapiens) (P45984 whole entry, looked up): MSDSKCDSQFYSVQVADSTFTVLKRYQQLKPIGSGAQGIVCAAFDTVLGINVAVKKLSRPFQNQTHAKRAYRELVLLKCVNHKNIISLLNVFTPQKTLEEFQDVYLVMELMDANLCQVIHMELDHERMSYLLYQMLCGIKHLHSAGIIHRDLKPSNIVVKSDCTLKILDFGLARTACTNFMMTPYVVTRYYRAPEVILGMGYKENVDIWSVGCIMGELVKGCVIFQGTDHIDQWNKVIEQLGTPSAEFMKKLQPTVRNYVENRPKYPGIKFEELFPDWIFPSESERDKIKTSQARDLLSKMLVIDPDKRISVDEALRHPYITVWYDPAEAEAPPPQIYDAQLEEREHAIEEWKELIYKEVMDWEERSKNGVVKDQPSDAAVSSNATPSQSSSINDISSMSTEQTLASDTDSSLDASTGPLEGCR

Row | SMILES | inhibition [1] [%] | inhibition [2] [%] | inhibition [3] [%] | inhibition [4] [%] | inhibition [5] [%] | inhibition [6] [%] | inhibition [7] [%] | inhibition [8] [%] | inhibition [9] [%] | IC50 [10] [nM] | IC50 [11] [nM] | IC50 [12] [nM] | inhibition [13] | inhibition [14] | inhibition [15] [%] | inhibition [16] [%] | inhibition [17] [%] | inhibition [18] [%] | inhibition [19] [%] | inhibition [20] [%]
1 | COc1cc(O)c2c(c1)/C=C/C[C@H](O)[C@H](O)C(=O)/C=C\C[C@H](C)OC2=O | 68.8 | 8.5 | 8.5 | 95 | 4.9 | 4.9 | 10.2 | 16.1 | 3 | 2540 | 250 | 2500 | Active | Active | – | – | – | – | – | –
2 | C=CC(=O)Nc1ccccc1Nc1nc(Nc2ccc(N3CCN(C)CC3)cc2)ncc1Cl | – | – | – | – | – | – | – | 2 | 79 | – | – | – | Active | Active | 4.9 | 70 | 70 | 70 | 0 | -8
3 | C=CC(=O)Nc1ccccc1Oc1nc(Nc2cnn(CCOC)c2)ncc1Cl | 54.5 | -0.9 | -0.9 | 7.9 | -0.4 | -0.4 | 12.7 | – | – | 506 | 318 | 5610 | – | – | 8.1 | 0.8 | 0.8 | 0.8 | -2.7 | -5.2
